Rows were chosen to be rich in hits. Some 3.9% of all compounds tested hit in one or more screens of this group.
HCV core dimer = HCV core protein dimerization inhibition | TR-FRET GST/Flag-core106 dimerization, 1536-well | inhibition, % at 5 µM | 0.33% of 300,000 active | AID 1899;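 active = inhibition above the mean of all tested compounds plus 3 SD, set per screening campaign, cut at about 45% in these data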
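Test system: GST/Flag-tagged HCV core106 proteins; Medium: KF-containing HEPES buffer, pH 7.45, DTT, CHAPS, BSA; Times: compound-protein-antibody incubation 4 h at 22.5 °C; Detection: TR-FRET 671 and 617 nm emission; Benchmarks: wells lacking GST-core106 and wells with excess unlabelled core106.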
FID counter = counter-screen for HCV NS3 helicase inhibitors: DNA intercalator displacement. DNA fluorescent intercalator displacement, fluorescence. inhibition, % at 7.9 µM. 0.17% of 290,000 active; in the data active = inhibition above about 37%;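 note: higher means more ethidium bromide displaced from hairpin DNA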
HCV NS3 hel inh = blocks Hepatitis C virus NS3 helicase unwinding; NS3 helicase DNA unwinding, Cy5 molecular beacon fluorescence; inhibition, % at 10.9 µM; 0.56% of 290,000 active; AID 1800;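 active = inhibition above the mean of all tested compounds plus 3 SD, set per campaign, cut at about 35% in these data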
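Compound dosing – single dose, 10.9 µM nominal final, DMSO 0.8% final · System – NS3 helicase fragment of HCV · Buffer or medium – MOPS pH 6.5, MgCl2, DTT, Tween20, BSA · Signal – Cy5 beacon fluorescence read at start and 1 h · Also added – annealed dual-labelled DNA beacon duplex, ATP-started · Schedule – 1 h at 25 °C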
HSF1 inh = HSF1 inhibition. activity change, negative = inhibition, % at 7.5 µM (by protocol). AID 2098. NIH3T3-HGL HSE-luciferase, MG132-induced, luminescence 8 h; hits give low values. 0.77% of 300,000 active;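 active = more than half of replicate wells show activity change below -50%, luminescence cut by over half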;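 note: luciferase reports HSF-1 transcriptional activity via heat shock element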
HSP90 inh = inhibitors of HSP90 luciferase refolding in rabbit reticulocyte lysate; luciferase refolding luminescence, 3 h; 0.91% of 290,000 active; inhibition, % at 5.6 µM;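 active = inhibition above the screen-wide mean plus 3 SD, computed separately per campaign, cut at about 16% in these data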;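 note: inhibitors lower the luminescence because luciferase stays unfolded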
HSF-1 act = increases HSF-1 driven luciferase reporter signal. NIH3T3-HGL HSF-1 luciferase reporter, MG132, 8 h; 100% = twice DMSO control signal. AID 504408. activation, % at 9 µM. 1.7% of 300,000 active;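 active = mean replicate activation of at least 50% with a set share of replicates each reaching 50%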
Each line names hits and unclear results; the compound was inactive in the other large screens.

CCOC(=O)C(Cc1ccc(NC(=O)/C(=C/c2ccccc2)NC(=O)c2ccccc2)cc1)N1C(=O)c2ccccc2C1=O (centres undefined)	HCV core dimer 58
CC(=O)c1ccc(NC(=O)CCCN2C(=O)C(c3ccccc3)Oc3cccnc32)cc1 (centres undefined)	none
CCn1cc(C(=O)NCc2ccc(C)cc2)c(=O)c2cc(S(=O)(=O)N(C)C)ccc21	none
Clc1ccc2nc(N3CCNCC3)nc(-c3ccccc3)c2c1	FID counter 44
COc1ccc(C(=O)Nc2ccccc2N2CCN(C(=O)c3ccccc3)CC2)cc1Br	none
CC(C)n1cc(CN2CCN(CCc3ccccc3)C(CCO)C2)cn1 (centres undefined)	none
O=C(C1=C(O)C(=O)N(CCN2CCOCC2)C1c1cccc([N+](=O)[O-])c1)c1cccs1 (centres undefined)	none
CC1(C)Cc2cccc(OCC(=O)OCC(=O)NCc3ccccc3)c2O1	none
COCCN1CC(=O)N2C(c3cccc(OC)c3)c3[nH]c4ccccc4c3C[C@H]2C1=O (some centres undefined)	none
Cc1cc(NC(=O)Cn2cnc3sc(C)c(-c4ccccc4)c3c2=O)no1	HSF-1 act 185 (no result: HCV core dimer)
CCN(CC)CCNC(=O)C(=O)Nc1cc2c3c(c1)CC(=O)N3CCC2	none
CCOC(=O)c1cc2occc2n1CC(=O)N1CCCc2ccccc21	HSF1 inh -66.3
NC(=O)CC(NC(=O)Cc1cccc2ccccc12)c1ccc(NCc2ccccn2)c([N+](=O)[O-])c1 (centres undefined)	none (no result: FID counter, HCV NS3 hel inh, HSP90 inh)
Oc1ccccc1N1CCN(c2ncnc3scc(-c4ccc(F)cc4)c23)CC1	HSF1 inh -83.2
COc1cccc(C(=O)Nc2nnc(S(=O)(=O)N(C)Cc3ccccc3)s2)c1	none
CCCNC(=S)NC1CC2CCCC(C1)N2Cc1ccc(F)cc1 (centres undefined)	HSF1 inh -61
COc1cccc(OCC(=O)Nc2cc(NC(=O)COc3cccc(OC)c3)cc(C(=O)O)c2)c1	none
C=C(C)CN(CC)c1nc(N)c(C#N)c(CC#N)c1C#N	HSF-1 act 75.0
Cc1ccc2oc(C(=O)N3CCC(O)(c4cccc(C(F)(F)F)c4)CC3)c(C)c2c1	HSF-1 act 75
CCOc1ccc(C(=O)NCc2ccncc2)cc1OCC	HSF1 inh -61
O=C(Nc1ccc(Nc2ccncc2)cc1)c1ccc(Nc2ccnc3ccc([N+](=O)[O-])cc23)cc1[N+](=O)[O-]	HCV core dimer 62
N#CCc1c(C#N)c(N)nc(N2CCN(S(=O)(=O)c3ccccc3)CC2)c1C#N	HSF-1 act 86
C[N+](C)(C)c1ccc(/C=N/Nc2nc(Cl)c(C#N)c(Cl)c2Cl)cc1	none
CCOC(=O)c1nn(-c2ccc(C)cc2)cc1C(=O)c1ccccc1	HSF-1 act 58.5
Nc1cccc(Nc2nc(OC(C(F)(F)F)C(F)(F)F)nc(OC(C(F)(F)F)C(F)(F)F)n2)c1	none
COCCCn1c(=O)/c(=C\c2ccccc2OC(F)F)s/c1=C(/C#N)C(=O)NC(C)C	none
CC(=O)Nc1ccccc1OCC(O)CS(=O)(=O)c1ccc(C(F)(F)F)cn1 (centres undefined)	none
OC(COc1ccccc1F)CN1CCC(Cc2ccccc2)CC1 (centres undefined)	none
O=C(Nc1cc(C(F)(F)F)ccc1N1CCOCC1)c1cccnc1Cl	none
CC(OC(=O)c1cccc(S(=O)(=O)N(C)C)c1)C(=O)NCc1ccc2c(c1)OCO2 (centres undefined)	none (no result: FID counter, HCV NS3 hel inh, HSP90 inh)
O=C(Nc1nc2ccccc2[nH]1)Nc1ccccc1F	HSF-1 act inconclusive
CC(C)c1ccc(-c2nnn(CCC#N)n2)cc1	none
Clc1ccc(SCc2cn3ccsc3n2)cc1	HSF-1 act 111.0
O=C(c1ccc(F)cc1)c1cc2ccccc2o1	none
CCOc1cccc(-c2c(C(=O)N/N=C/c3ccc(C)s3)nnn2-c2nonc2N)c1	none
CCCOc1ccc(C(=O)NNC(=S)NC(=O)c2cccs2)cc1	HSF1 inh -55
COC(=O)c1ccccc1NC(=O)CSc1nc(Nc2ccccc2)nc(N2CCOCC2)n1	HSF-1 act 77
O=C(COC(=O)CCS(=O)(=O)c1ccc(Cl)cc1)NCCc1ccccc1	none
COc1cc(C2CC(c3cccs3)=NN2C(=O)CCl)ccc1OC(F)F (centres undefined)	HSF1 inh -67
C=C(C)Cn1c(NCCC)nc2c1c(=O)n(C)c(=O)n2C	HSF1 inh -53
Nc1[nH]nc2nc(N3CCCC3)nc(-c3ccccc3)c12	none
C=COC(=O)CSc1snc(SCC(=O)OC)c1C#N	HCV core dimer 89
CCN1CCN(c2ccc(NC(=O)CCc3c(C)nc4c(-c5ccccc5)c(C)nn4c3C)cc2)CC1	FID counter 41
COc1ccc(CCC(C)NCc2ccc(C(F)(F)F)cc2)cc1 (centres undefined)	none
O=C(CSc1nnc(-c2ccncc2)n1Cc1ccco1)N1c2ccccc2Sc2ccc(Cl)cc21	HSF-1 act 69.8
COCCCN=C1NN=C(c2cc(C)n(Cc3ccco3)c2C)CS1	none
Cc1nc2c(-c3ccccc3)c(C)nn2c(C)c1CCC(=O)NCc1ccco1	none (no result: HSF1 inh, HSF-1 act)
Cn1cc(CN2CCC(C(=O)Nc3cccc(-c4cccc(F)c4)c3)CC2)cn1	none
CS(=O)(=O)c1ccc2nc(NC(=O)C3CC(=O)N(c4ccccc4)C3)sc2c1 (centres undefined)	none
Cc1cc(Nc2ccccc2)n(C(=O)c2ccc(Cl)cc2)n1	none
CCCOc1ccc(-c2c(C(=O)N/N=C/c3ccccc3OCC)nnn2-c2nonc2N)cc1	HSF1 inh -69
CCOC(=O)c1ccccc1Nc1cn(C(C)=O)c2ccccc12	none
O=C(CCCN1CCC(C(=O)c2ccc(F)cc2)CC1)c1ccc(F)cc1	none
Cn1cc(-c2nnc(-c3ccccc3)o2)c2ccccc21	HSF-1 act 66
COc1ccc(-c2nsc3c(N4CCN(C(=O)c5ccco5)CC4)ncnc23)cc1	none
CC(=O)C1C(=O)c2c(cccc2[N+](=O)[O-])C1=Nc1ccc(S(N)(=O)=O)cc1 (centres undefined)	HSF1 inh -91
Cc1ccccc1CC1(CO)CCCN(C(=O)c2ccccc2Cl)C1 (centres undefined)	HSF-1 act 55
CCN(CC)CCn1nc2c3c(cccc3c1=O)-c1ccccc1-2	FID counter 39.7, HSF-1 act 173.1
Cc1cccc(OCC(=O)OC2CCN(C)CC2)c1	HSF1 inh -55
Cc1nc2cc(NC(=O)Nc3ccc(Br)cc3)ccc2o1	HSF-1 act 58.3
Cc1ccc(CSc2nnc3ccc(-c4ccncc4)nn23)cc1	none
N#CCCn1nnc(-c2ccccc2F)n1	HSF1 inh -63
CCCC[C@@H]1C[C@H]1[C@@H](NC(=O)c1ccco1)c1ccc(Cl)cc1	HSF1 inh -81.8
COc1ccccc1N(C(=O)CCl)c1cn(C(C)=O)c2ccccc12	HSF1 inh -76.0
Cc1ccc(SCC(=O)NCc2cccnc2)cc1	none
COc1cccc(-c2csc(NC(=O)Nc3ccccc3)n2)c1	HSF1 inh -60
CC(=O)N[C@@H](Cc1c[nH]c2ccccc12)C(=O)NCc1ccccc1	HSF-1 act 65
O=C(CCC1CCCCC1=O)c1ccccc1 (centres undefined)	none

Bioassay records (PubChem)
